Assay results reported in ChEMBL document CHEMBL3352430, “4-Aminopyridyl-based CYP51 inhibitors as anti-Trypanosoma cruzi drug leads with improved pharmacokinetic profile and in vivo potency” (J Med Chem, 2014).
Each block holds one molecule with its values, some of them ahead of it.

Experiments:
[1] = Drug uptake in mouse fat at 50 mg/kg, po in 20% HP-beta-CD measured at 8 hrs post dose; assay type: ADME, organism-based, Adipose tissue; set-up: dose 50 mg/kg, route oral; conditions: in vivo
Method in brief: (§1)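 Female Swiss Webster mice, 8 weeks old, given a single 50 mg/kg oral gavage dose in 20% HPβCD or 20% Kolliphor. Tissues taken from three mice at 2 and 8 h post dose. Homogenized by probe sonication in PBS (1:4 w/v), protein precipitated with acetonitrile, and compound measured by LC-MS/MS in μM.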

[2] = Drug uptake in mouse skeletal muscle at 50 mg/kg, po in 20% HP-beta-CD measured at 8 hrs post dose; assay type: ADME, organism-based, Muscle tissue; set-up: dose 50 mg/kg, route oral; conditions: in vivo; method in brief: as §1
Trypanosoma cruzi [3] = assay: Antitrypanosomal activity against Trypanosoma cruzi Y luc infected in mouse assessed as inhibition of parasitemia at 25 mg/kg, po bid in 20% Kolliphor administered for 4 consecutive days starting on day 3 of infection measured on day 7 post infection relative to vehicle-treated control; assay type: functional
Method in brief: (§2)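 Female Swiss Webster mice, 8 weeks old, infected ip with 10^5 T. cruzi Y luc trypomastigotes. Only mice with detectable luminescence on day 3 were treated. Compound given by oral gavage bid for four days, as a suspension in 20% HPβCD or a solution in 20% Kolliphor, five mice per group. Vehicle group and benznidazole 50 mg/kg served as controls. On day 7, mice were injected ip with 150 mg/kg d-luciferin and imaged after 5 min under isoflurane. Percent inhibition calculated against untreated mice; two-tailed paired t test.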

Liver [4] = assay: Half life in mouse liver microsomes; assay type: ADME
Trypanosoma cruzi [5] = assay: Antitrypanosomal activity against Trypanosoma cruzi Y luc infected in mouse assessed as inhibition of parasitemia at 40 mg/kg, ip bid in 60% DMSO administered for 4 consecutive days starting on day 3 of infection measured on day 7 post infection relative to vehicle-treated control
Intestine [6] = assay: Drug uptake in mouse intestine at 50 mg/kg, po in 20% Kolliphor measured at 8 hrs post dose; assay type: ADME, organism-based; set-up: dose 50 mg/kg, route oral; conditions: in vivo; method in brief: as §1
Liver [7] = assay: Drug uptake in mouse liver at 50 mg/kg, po in 20% HP-beta-CD measured at 8 hrs post dose; assay type: ADME, organism-based; set-up: dose 50 mg/kg, route oral; conditions: in vivo; method in brief: as §1
Liver microsome [8] = assay: Half life in human liver microsomes; assay type: ADME
Trypanosoma cruzi [9] = assay: Antitrypanosomal activity against Trypanosoma cruzi amastigotes infected in mouse C2C12 cells after 72 hrs by DAPI staining method; assay type: functional, organism-based; conditions: C2C12, 72 h
Heart [10] = assay: Drug uptake in mouse heart at 50 mg/kg, po in 20% Kolliphor measured at 8 hrs post dose; assay type: ADME, organism-based; set-up: dose 50 mg/kg, route oral; conditions: in vivo; method in brief: as §1
[11] = biological target: Sterol 14-alpha demethylase (Trypanosoma cruzi (strain CL Brener), UniProt Q7Z1V1); assay: Binding affinity to Trypanosoma cruzi CYP51 by UV-vis titration method; conditions: read-out: Kd(app)
Sterol 14-alpha demethylase, sequence (Q7Z1V1 whole entry): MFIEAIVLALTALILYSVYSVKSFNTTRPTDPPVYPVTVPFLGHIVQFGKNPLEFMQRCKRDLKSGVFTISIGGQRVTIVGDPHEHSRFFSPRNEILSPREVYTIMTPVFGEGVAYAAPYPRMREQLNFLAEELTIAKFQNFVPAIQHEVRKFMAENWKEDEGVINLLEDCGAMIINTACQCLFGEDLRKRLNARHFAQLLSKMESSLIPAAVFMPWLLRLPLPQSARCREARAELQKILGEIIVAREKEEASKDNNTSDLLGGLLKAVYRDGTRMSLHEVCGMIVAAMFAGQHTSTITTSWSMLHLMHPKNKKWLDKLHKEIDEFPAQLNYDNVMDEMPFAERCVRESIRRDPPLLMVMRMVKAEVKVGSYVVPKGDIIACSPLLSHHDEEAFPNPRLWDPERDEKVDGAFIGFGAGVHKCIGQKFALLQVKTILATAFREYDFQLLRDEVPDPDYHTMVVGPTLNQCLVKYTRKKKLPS

Cytochrome P450 1A2 = biological target: T1, Cytochrome P450 1A2 (Homo sapiens, UniProt P05177); assay: Inhibition of CYP1A2 in human liver microsomes at 1 uM; assay type: ADME
T1 sequence (P05177 whole entry): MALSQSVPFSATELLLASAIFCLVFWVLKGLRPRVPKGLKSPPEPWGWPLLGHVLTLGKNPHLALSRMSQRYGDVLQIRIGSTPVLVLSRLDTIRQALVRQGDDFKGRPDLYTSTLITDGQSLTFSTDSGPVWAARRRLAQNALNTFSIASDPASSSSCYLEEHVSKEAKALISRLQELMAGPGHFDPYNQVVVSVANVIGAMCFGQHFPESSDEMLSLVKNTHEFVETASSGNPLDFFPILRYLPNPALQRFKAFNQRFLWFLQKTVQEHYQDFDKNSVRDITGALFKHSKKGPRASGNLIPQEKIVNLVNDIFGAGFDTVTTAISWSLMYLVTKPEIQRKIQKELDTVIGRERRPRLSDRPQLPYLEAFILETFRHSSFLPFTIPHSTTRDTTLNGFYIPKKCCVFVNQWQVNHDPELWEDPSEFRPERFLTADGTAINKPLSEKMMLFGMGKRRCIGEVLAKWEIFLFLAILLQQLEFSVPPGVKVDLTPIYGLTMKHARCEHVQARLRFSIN

Intestine [12] = assay: Drug uptake in mouse intestine at 50 mg/kg, po in 20% HP-beta-CD measured at 8 hrs post dose; assay type: ADME, organism-based; set-up: dose 50 mg/kg, route oral; conditions: in vivo; method in brief: as §1
Cytochrome P450 2D6 = Cytochrome P450 2D6 (Homo sapiens, UniProt P10635); assay: Inhibition of CYP2D6 in human liver microsomes at 1 uM; assay type: ADME
Cytochrome P450 2D6, sequence (P10635 whole entry): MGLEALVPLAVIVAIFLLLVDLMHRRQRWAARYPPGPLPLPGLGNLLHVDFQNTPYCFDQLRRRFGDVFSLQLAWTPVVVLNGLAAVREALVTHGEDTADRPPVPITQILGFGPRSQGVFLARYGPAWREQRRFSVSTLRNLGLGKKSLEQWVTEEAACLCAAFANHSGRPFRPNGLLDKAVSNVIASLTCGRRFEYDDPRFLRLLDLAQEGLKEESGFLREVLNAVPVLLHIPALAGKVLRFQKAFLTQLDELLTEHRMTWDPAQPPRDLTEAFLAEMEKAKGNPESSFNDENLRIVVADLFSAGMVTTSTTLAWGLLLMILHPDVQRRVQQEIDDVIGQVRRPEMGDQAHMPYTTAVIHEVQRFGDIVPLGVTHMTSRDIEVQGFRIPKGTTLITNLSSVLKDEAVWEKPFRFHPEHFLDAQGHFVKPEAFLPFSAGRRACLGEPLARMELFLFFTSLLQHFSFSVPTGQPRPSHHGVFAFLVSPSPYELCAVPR

C2C12 = assay: Cytotoxicity against mouse C2C12 cells up to 10 uM; assay type: cell-based
Method in brief: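 Mouse C2C12 myoblasts infected with T. cruzi CA-I/72, then exposed at 24 h postinfection to compound at 10 μM down to 5 pM in 5-fold steps for 72 h at 37 °C. Cells fixed in paraformaldehyde, stained with DAPI and scored by automated imaging. Triplicate wells; uninfected and infected untreated wells as controls.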

[13] = Ratio of Kd(app) for Trypanosoma cruzi CYP51 to EC50 for Trypanosoma cruzi amastigotes infected in mouse C2C12 cells
Method in brief: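 Ratio of apparent KD to EC50. Apparent KD was approximated from UV–vis spectrophotometric titration of T. cruzi CYP51 in aqueous solution. […] Compounds were added 24 h postinfection at 10 μM down to 5 pM for 72 h at 37 °C, 5% CO2. Fixed cells were DAPI-stained and imaged, in triplicate.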

Liver microsome [14] = assay: Half life in rat liver microsomes; assay type: ADME
Liver [15] = assay: Drug uptake in mouse liver at 50 mg/kg, po in 20% Kolliphor measured at 8 hrs post dose; assay type: ADME, organism-based; set-up: dose 50 mg/kg, route oral; conditions: in vivo; method in brief: as §1
Lung [16] = assay: Drug uptake in mouse lung at 50 mg/kg, po in 20% Kolliphor measured at 8 hrs post dose; assay type: ADME, organism-based; set-up: dose 50 mg/kg, route oral; conditions: in vivo; method in brief: as §1
[17] = Drug uptake in mouse fat at 50 mg/kg, po in 20% Kolliphor measured at 8 hrs post dose; assay type: ADME, organism-based, Adipose tissue; set-up: dose 50 mg/kg, route oral; conditions: in vivo; method in brief: as §1
Heart [18] = assay: Drug uptake in mouse heart at 50 mg/kg, po in 20% HP-beta-CD measured at 8 hrs post dose; assay type: ADME, organism-based; set-up: dose 50 mg/kg, route oral; conditions: in vivo; method in brief: as §1
Cytochrome P450 3A4 = Cytochrome P450 3A4 (Homo sapiens, UniProt P08684); assay: Inhibition of CYP3A4 in human liver microsomes at 1 uM; assay type: ADME
Cytochrome P450 3A4, sequence (P08684 whole entry): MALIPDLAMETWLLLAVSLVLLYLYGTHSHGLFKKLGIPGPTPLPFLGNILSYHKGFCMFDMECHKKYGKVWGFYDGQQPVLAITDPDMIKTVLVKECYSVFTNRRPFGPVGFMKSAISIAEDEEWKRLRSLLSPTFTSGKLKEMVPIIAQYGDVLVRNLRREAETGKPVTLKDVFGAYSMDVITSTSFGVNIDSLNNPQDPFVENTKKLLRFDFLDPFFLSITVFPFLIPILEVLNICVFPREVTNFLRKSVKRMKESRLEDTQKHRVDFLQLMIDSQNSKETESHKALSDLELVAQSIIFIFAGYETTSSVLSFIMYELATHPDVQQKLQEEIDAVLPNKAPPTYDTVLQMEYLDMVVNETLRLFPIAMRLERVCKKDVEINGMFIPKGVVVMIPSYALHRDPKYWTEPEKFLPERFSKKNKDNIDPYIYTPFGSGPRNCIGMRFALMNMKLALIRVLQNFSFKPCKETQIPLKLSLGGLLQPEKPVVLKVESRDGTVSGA

Cytochrome P450 2C9 = Cytochrome P450 2C9 (Homo sapiens, UniProt P11712); assay: Inhibition of CYP2C9 in human liver microsomes at 1 uM; assay type: ADME
Cytochrome P450 2C9, sequence (P11712 whole entry): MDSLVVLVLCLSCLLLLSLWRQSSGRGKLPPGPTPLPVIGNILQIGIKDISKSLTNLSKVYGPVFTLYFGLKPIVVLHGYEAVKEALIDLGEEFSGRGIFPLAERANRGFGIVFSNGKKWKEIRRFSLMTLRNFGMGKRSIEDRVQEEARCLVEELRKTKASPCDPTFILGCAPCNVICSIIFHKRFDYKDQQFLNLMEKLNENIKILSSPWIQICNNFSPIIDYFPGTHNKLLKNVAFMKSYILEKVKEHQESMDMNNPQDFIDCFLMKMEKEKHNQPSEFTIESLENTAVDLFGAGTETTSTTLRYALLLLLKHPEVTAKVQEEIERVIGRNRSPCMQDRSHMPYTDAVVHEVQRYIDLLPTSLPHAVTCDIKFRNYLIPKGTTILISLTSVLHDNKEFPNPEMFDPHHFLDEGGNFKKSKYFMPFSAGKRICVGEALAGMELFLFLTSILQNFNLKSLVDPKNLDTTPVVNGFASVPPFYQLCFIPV

[19] = Drug uptake in mouse skeletal muscle at 50 mg/kg, po in 20% Kolliphor measured at 8 hrs post dose; assay type: ADME, organism-based, Muscle tissue; set-up: dose 50 mg/kg, route oral; conditions: in vivo; method in brief: as §1
Lung [20] = assay: Drug uptake in mouse lung at 50 mg/kg, po in 20% HP-beta-CD measured at 8 hrs post dose; assay type: ADME, organism-based; set-up: dose 50 mg/kg, route oral; conditions: in vivo; method in brief: as §1
Brain [21] = assay: Drug uptake in mouse brain at 50 mg/kg, po in 20% HP-beta-CD measured at 8 hrs post dose; assay type: ADME, organism-based; set-up: dose 50 mg/kg, route oral; conditions: in vivo; method in brief: as §1
[22] = Half life in mouse at 50 mg/kg, po in 20% Kolliphor; assay type: ADME, organism-based; set-up: dose 50 mg/kg, route oral; conditions: in vivo
Method in brief: (§3)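 Female Swiss Webster mice, 8 weeks old, given one oral gavage dose of 50 mg/kg as a 10 mg/mL preparation in the named vehicle (20% HPβCD suspension or 20% Kolliphor). Plasma sampled at about 0.25, 0.5, 1, 2, 4, 6, 8, 12 and 24 h, n = 3 per time point. Protein precipitated with 5 volumes acetonitrile, filtered, then LC-MS/MS. Values are averages of three mice.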

[23] = AUClast in mouse at 50 mg/kg, po in 20% HP-beta-CD; assay type: ADME, organism-based, Plasma; set-up: time 0 - last, dose 50 mg/kg, route oral; conditions: plasma; method in brief: as §3
Brain [24] = assay: Drug uptake in mouse brain at 50 mg/kg, po in 20% Kolliphor measured at 2 hrs post dose; assay type: ADME, organism-based; set-up: dose 50 mg/kg, route oral; conditions: in vivo; method in brief: as §1
[25] = AUClast in mouse at 50 mg/kg, po in 20% Kolliphor; assay type: ADME, organism-based; set-up: time 0 - last, dose 50 mg/kg, route oral; conditions: plasma; method in brief: as §3
[26] = Tmax in mouse at 50 mg/kg, po in 20% HP-beta-CD; assay type: ADME, organism-based; set-up: dose 50 mg/kg, route oral; conditions: in vivo; method in brief: as §3
Cardiomyocyte = assay: Cytotoxicity against mouse cardiomyocytes assessed as growth inhibition after 72 hrs by Cell Titer Glo assay
Hepatocyte = assay: Cytotoxicity against mouse hepatocytes assessed as growth inhibition after 72 hrs by Cell Titer Glo assay
[27] = Cmax in mouse at 50 mg/kg, po in 20% Kolliphor; assay type: ADME, organism-based; set-up: dose 50 mg/kg, route oral; conditions: in vivo; method in brief: as §3
[28] = Cmax in mouse at 50 mg/kg, po in 20% HP-beta-CD; assay type: ADME, organism-based; set-up: dose 50 mg/kg, route oral; conditions: in vivo; method in brief: as §3
[29] = Clearance in mouse at 50 mg/kg, po in 20% Kolliphor; assay type: ADME, organism-based; set-up: dose 50 mg/kg, route oral; conditions: in vivo; method in brief: as §3
[30] = Half life in mouse at 50 mg/kg, po in 20% HP-beta-CD; assay type: ADME, organism-based; set-up: dose 50 mg/kg, route oral; conditions: in vivo; method in brief: as §3
Trypanosoma cruzi [31] = assay: Antitrypanosomal activity against Trypanosoma cruzi Y luc infected in mouse assessed as inhibition of parasitemia at 50 mg/kg, po bid in 20% Kolliphor administered for 4 consecutive days starting on day 3 of infection measured on day 7 post infection relative to vehicle-treated control; assay type: functional; method in brief: as §2
[32] = Tmax in mouse at 50 mg/kg, po in 20% Kolliphor; assay type: ADME, organism-based; set-up: dose 50 mg/kg, route oral; conditions: in vivo; method in brief: as §3
Brain [33] = assay: Drug uptake in mouse brain at 50 mg/kg, po in 20% Kolliphor measured at 8 hrs post dose; assay type: ADME, organism-based; set-up: dose 50 mg/kg, route oral; conditions: in vivo; method in brief: as §1
[34] = Clearance in mouse at 50 mg/kg, po in 20% HP-beta-CD; assay type: ADME, organism-based; set-up: dose 50 mg/kg, route oral; conditions: in vivo; method in brief: as §3

Drug uptake [1]: Active
Drug uptake [2]: Active
t1/2 (Liver [4]): 0.333 h
Drug uptake (Intestine [6]): Active
Drug uptake (Liver [7]): Active
t1/2 (Liver microsome [8]): 6 min
EC50 (Trypanosoma cruzi [9]): 59 nM
Drug uptake (Heart [10]): Active
Kd [11]: 290 nM
inhibition (INH) (Cytochrome P450 1A2): 5%
Drug uptake (Intestine [12]): Active
inhibition (INH) (Cytochrome P450 2D6): 52%
t1/2 (Liver microsome [14]): 0.3 h
Drug uptake (Liver [15]): Active
Drug uptake (Lung [16]): Active
Drug uptake [17]: Active
Drug uptake (Heart [18]): Active
inhibition (INH) (Cytochrome P450 3A4): 84%
inhibition (INH) (Cytochrome P450 2C9): 95%
Drug uptake [19]: Active
Drug uptake (Lung [20]): Active
SMILES: O=C(N[C@H](Cc1c[nH]c2ccccc12)C(=O)Nc1ccncc1)c1ccc(N2CCN(c3cccc(F)c3)CC2)cc1F
inhibition in vivo at 25 mg/kg (Trypanosoma cruzi [3]): 47.7%
inhibition in vivo at 40 mg/kg (Trypanosoma cruzi [5]): 97.9%
Activity (C2C12): Non-toxic
Ratio [13]: 10

Drug uptake [1]: Active
Drug uptake (Brain [21]): Active
half-life [22]: 4.55 h
Drug uptake [2]: Active
AUC(0-t) [23]: 2.37 µM·h
Drug uptake (Brain [24]): Active
AUC(0-t) [25]: 17.7 µM·h
Tmax [26]: 2.67 h
Drug uptake (Intestine [6]): Active
Drug uptake (Liver [7]): Active
Drug uptake (Heart [10]): Active
Drug uptake (Intestine [12]): Active
Cmax [27]: 2080 nM
Cmax [28]: 640 nM
CL/F [29]: 83.5 mL/min/kg
half-life [30]: 1.45 h
Drug uptake (Liver [15]): Active
Drug uptake (Lung [16]): Active
Drug uptake [17]: Active
Drug uptake (Heart [18]): Active
Tmax [32]: 4 h
Drug uptake (Brain [33]): Active
CL/F [34]: 562 mL/min/kg
Drug uptake [19]: Active
Drug uptake (Lung [20]): Active
SMILES: O=C(N[C@H](Cc1c[nH]c2ccccc12)C(=O)Nc1ccncc1)c1ccc(N2CCN(c3ccc(F)c(F)c3)CC2)cc1F
EC50 (Cardiomyocyte): > 90000 nM
EC50 (Hepatocyte): > 90000 nM
Activity (C2C12): Non-toxic
inhibition in vivo at 50 mg/kg (Trypanosoma cruzi [31]): 98.6%
